# According to ChEMBL document CHEMBL1145092, “Soft antimicrobial agents: synthesis and activity of labile environmentally friendly long chain quaternary ammonium compounds” (J Med Chem, 2003):
# Assays:
# [1] = test system: Escherichia coli; assay: Minimum concentration required to inhibit Escherichia coli ATCC 25922; type: functional
# In short: (§1)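 Broth doubling-dilution MIC in Mueller Hinton broth against ATCC quality-control strains, incubated 24 h at 37 °C in ambient air. Poorly water-soluble compounds were dissolved in minimal DMSO. Values are in µg/mL.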
# [2] = test system: Enterococcus faecalis; assay: Minimum concentration required to inhibit Enterococcus faecalis ATCC 29212; type: functional; in short: as §1
# [3] = test system: Pseudomonas aeruginosa; assay: Minimum concentration required to inhibit Pseudomonas aeruginosa ATCC 27853; type: functional; in short: as §1
# [4] = test system: Staphylococcus aureus; assay: Minimum concentration required to inhibit Staphylococcus aureus ATCC 25923; type: functional; in short: as §1
# [5] = Half life (t1/2) was determined; type: ADME
# In short: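 Hydrolytic stability: compound from a 0.1 mg/mL ethanol stock was spiked into 10 mM phosphate buffer, pH 6, and held at 60 °C (±0.2 °C). Periodic HPLC or LC-MS/MS analysis was run, and k_obs came from linear regression of peak integration (n = 3). Selected compounds were also tested in diluted (1:4) agar at 37 °C.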
# [6] = test system: Staphylococcus aureus; assay: Tested for antibacterial activity against Staphylococcus aureus; type: functional
SMILES,MIC [1],MLC [1],MIC [2],MLC [2],MIC [3],MLC [3],MIC [4],MLC [4],Log t1/2 [5],Log 1/MIC [6]
CC(=O)OC[n+]1ccccc1.[Cl-],3200 µg/mL,3200 µg/mL,320 µg/mL,3200 µg/mL,3200 µg/mL,3200 µg/mL,3200 µg/mL,3200 µg/mL,–,–
CCCCCCCCCCCC(=O)OCC[N+](CC)(CC)CC.CCCCCCCCCCCC(=O)OCC[N+](CCCC)(CCCC)CCCC.CCCCCCCCCCCC(=O)OCC[n+]1ccccc1.CCCCCCCCCCCCNC(=O)C[n+]1ccccc1.[Br-].[Br-].[Br-].[Br-],125 µg/mL,250 µg/mL,32 µg/mL,32 µg/mL,500 µg/mL,1000 µg/mL,16 µg/mL,250 µg/mL,–,–
CCCCCCCCCCCCCCCCOC(=O)C[n+]1ccccc1,6400 µg/mL,12800 µg/mL,> 12800 µg/mL,>12800 µg/mL,6400 µg/mL,6400 µg/mL,12800 µg/mL,12800 µg/mL,-0.9,-4.1
CCOC(=O)C(C)[n+]1ccccc1 (stereo not drawn),> 12800 µg/mL,>12800 µg/mL,> 12800 µg/mL,>12800 µg/mL,> 12800 µg/mL,>12800 µg/mL,> 12800 µg/mL,>12800 µg/mL,–,–
CCCCCCCCCCCCCCCC(=O)OCCC[n+]1ccccc1,250 µg/mL,250 µg/mL,1 µg/mL,4 µg/mL,500 µg/mL,500 µg/mL,< 0.25 µg/mL,1 µg/mL,2.36,0.6
C[N+](C)(C)CCO [CHOLINE],> 2000 µg/mL,>2000 µg/mL,> 2000 µg/mL,>2000 µg/mL,> 2000 µg/mL,>2000 µg/mL,> 2000 µg/mL,>2000 µg/mL,–,–
CCCCCCCC/C=C/CCCCCCCC(=O)OCC[n+]1ccccc1.[Br-],62 µg/mL,125 µg/mL,4 µg/mL,62 µg/mL,250 µg/mL,250 µg/mL,8 µg/mL,16 µg/mL,1.17,-0.9
CCCCCCCCCCCCCCCCOC(=O)CC[n+]1ccccc1,> 1000 µg/mL,>1000 µg/mL,250 µg/mL,500 µg/mL,> 1000 µg/mL,>1000 µg/mL,250 µg/mL,250 µg/mL,–,0.42
CCCCCCCCCCCC(=O)OCCC[n+]1ccccc1,125 µg/mL,125 µg/mL,4 µg/mL,16 µg/mL,250 µg/mL,250 µg/mL,4 µg/mL,4 µg/mL,1.81,-0.6
CCCCCCCCCCCC(=O)OCC[n+]1ccccc1.CCCCCCCCCCCCCCCC(=O)OCC[n+]1ccccc1.CCCCCCCCCCCCCCCCCC(=O)OCC[n+]1ccccc1.[Br-].[Br-].[Br-],125 µg/mL,250 µg/mL,32 µg/mL,32 µg/mL,> 2000 µg/mL,>2000 µg/mL,8 µg/mL,16 µg/mL,–,–
CCCCCCCCCCCCCCCCCCOC(=O)C[n+]1ccccc1,> 12800 µg/mL,>12800 µg/mL,> 12800 µg/mL,>12800 µg/mL,> 12800 µg/mL,>12800 µg/mL,> 12800 µg/mL,>12800 µg/mL,-1.1,-4.1
CCCCCCCCCCCC(=O)OCC[N+](CC)(CC)CC.CCCCCCCCCCCC(=O)OCC[n+]1ccccc1.[Br-].[Br-],125 µg/mL,250 µg/mL,64 µg/mL,64 µg/mL,1000 µg/mL,1000 µg/mL,32 µg/mL,125 µg/mL,–,–
CCCCCCCCCCCC(=O)OCC[N+](CC)(CC)CC.CCCCCCCCCCCCCCCC(=O)OCC[N+](CC)(CC)CC.[Br-].[Br-],500 µg/mL,500 µg/mL,32 µg/mL,125 µg/mL,> 2000 µg/mL,>2000 µg/mL,8 µg/mL,16 µg/mL,–,–
CCCCCCCCCCCC(=O)OCC[N+](C)(C)C,64 µg/mL,64 µg/mL,16 µg/mL,64 µg/mL,250 µg/mL,250 µg/mL,16 µg/mL,16 µg/mL,–,–
